# Source: PubChem BioAssay (several laboratories)
# NF-kB expr up: NF-kB expression increase, human neuronal cells. NF-kB reporter expression; active compounds read high. fold change at 12.5 µM. hit rate 1.6% among 190,000; in the data active = fold change above about 3.3
# STAT1 activator: increases IFN-gamma driven STAT1 reporter signal; NIH 3T3 STAT1-luciferase reporter, luminescence; 100% = IFN-gamma alone, no compound; activation (% of control), % at 5.5 µM; hit rate 2.6% among 200,000; AID 932;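 active = activation above the screen-wide mean activation plus 3 SD, cut at about 130% in these data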;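 note: raw ratio to IFN-gamma control signal so 100% means no change and 0% no light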
# APP 5'UTR act: APP 5'UTR luciferase reporter activation. SH-SY5Y APP 5'UTR luciferase reporter, luminescence; zero percent = DMSO vehicle wells. activation, % at 2 µM. hit rate 1% among 190,000;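 active = activation above a set limit, based on mean plus 3 SD of controls, cut at about 140% in these data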
# APP 5UTR inh: APP translation inhibition. SH-SY5Y APP 5'UTR-luciferase reporter, luminescence. inhibition, % at 2 µM. hit rate 0.82% among 190,000. AID 1285;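 active = inhibition above a set limit, derived from the sample mean plus 3 SD, cut at about 45% in these data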
# FLuc inhib CS: counter-screen for luciferase assay inhibitors: firefly luciferase inhibition; inhibition, % at 10 µM; ATPLite firefly luciferase biochemical luminescence, 10 min; hit rate 1.5% among 200,000;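 active = inhibition above about 50% when tested at 10 µM, limit read from the data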
# Target sequence (P08659 whole entry, looked up): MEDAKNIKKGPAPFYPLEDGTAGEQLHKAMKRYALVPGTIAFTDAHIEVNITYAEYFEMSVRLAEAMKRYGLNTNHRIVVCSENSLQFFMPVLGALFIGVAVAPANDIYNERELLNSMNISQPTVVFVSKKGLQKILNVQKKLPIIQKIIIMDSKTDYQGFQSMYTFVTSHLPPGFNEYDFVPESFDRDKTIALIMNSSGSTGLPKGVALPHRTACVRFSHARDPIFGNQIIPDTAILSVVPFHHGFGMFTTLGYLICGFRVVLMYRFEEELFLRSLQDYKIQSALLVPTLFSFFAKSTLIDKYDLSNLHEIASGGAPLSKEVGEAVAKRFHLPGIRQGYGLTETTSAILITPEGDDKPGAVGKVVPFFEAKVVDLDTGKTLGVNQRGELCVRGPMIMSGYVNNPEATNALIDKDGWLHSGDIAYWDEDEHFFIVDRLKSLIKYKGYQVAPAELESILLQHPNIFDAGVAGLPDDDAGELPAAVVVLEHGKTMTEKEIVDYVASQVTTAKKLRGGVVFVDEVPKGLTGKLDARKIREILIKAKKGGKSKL
# FLuc act counter: affects firefly luciferase, flagging false hits in luciferase stimulation screens | P08659 | ATPlite luciferase biochemical, luminescence, 10 min; 0 = ATP-free wells, 1 = DMSO control | activation factor at 10 µM | 200,000 tested, under 10 active;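 active = luciferase activation factor, scaled between plate controls, of at least 2 with compound at 10 µM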
#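 assay system = Luciferase/luciferin detection reagent, cell-free biochemical luciferase assay | also added = ATP substrate | times = 10 min post-reagent at room temperature | measured by = luminescence from luciferase reaction | measure = luciferase activation, seen as luminescence increase over controls | benchmarks = low control with PBS replacing ATP, high control enzyme plus ATP without compound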
# An asterisk follows results filed as active; . = no result shown. An excerpt weighted towards active compounds, which were near 4.8% of everything screened.
SMILES,NF-kB expr up,STAT1 activator,APP 5'UTR act,APP 5UTR inh,FLuc inhib CS,FLuc act counter
COc1ccc(-c2nc(-c3ccccn3)nc(N3CCN(C)CC3)c2C#N)cc1,1.02,101.3,-8.3,8.3,-2.7,1
CCCCOc1cccc(OCC(=O)Nc2nc3ccccc3[nH]2)c1,1.13,104.8,-0.8,0.8,-1.5,1
CCC/C(O)=C1\C(=O)CC(C)(C)CC1=Nc1ccc(OC)cc1OC,0.95,98.0,-86.4,86.4*,-0.3,1
CCOC(=O)C1=C(CSc2nc(-c3ccccc3)ccc2C#N)OC(N)=C(C#N)C1c1cccnc1 (stereo not given),3.84*,107.3,43.2,-43.2,-6.2,1.1
Cn1c(=O)c(C(=O)Nc2cnccn2)c(O)c2ccccc21,.,.,.,.,27.5,0.7
Cc1ccccc1Nc1c(-c2ccc(N3CCOCC3)cc2)nc2ncccn12,1.17,104.7,58.3,-58.3,59.0*,0.4
N#C/C(=C\c1ccc(N2CCOCC2)o1)C(=O)Nc1ccc(O)cc1,2.08,124.8,21.9,-21.9,50.0*,0.5
COc1ccc(CCNC(=O)[C@@H](NC(=O)c2ccccc2F)C(C)C)cc1OC,1.19,95.7,12.6,-12.6,-3.9,1
COc1cc(NC(=O)COC(=O)c2n[nH]c3ccccc23)c(C)cc1[N+](=O)[O-],.,94.8,-4.0,4.0,-5.9,1.1
CC(C)c1ccc(OCc2nc(-c3ccccn3)no2)c(Br)c1,5.41*,137.5*,181.7*,-181.7,35.6,0.6
OCCSc1nc(N2CCOCC2)nc(N2CCOCC2)n1,1.61,101.8,-10.3,10.3,-6.0,1.1
CC(=O)c1c(C)[nH]c(C(=O)N2c3ccccc3CC2C)c1C (stereo not given),1.45,95.9,1.2,-1.2,-6.3,1.1
O=C(Nc1ccc2oc(-c3ccncc3)nc2c1)c1ccccc1F,1.01,103.1,7.9,-7.9,4.9,1
O=C(N/N=C/c1ccc[nH]1)c1cc(-c2cccs2)nc2ccccc12,0.53,101.2,0.8,-0.8,4.7,1
COc1cccc(/C=N/N2CCOCC2)c1O,1.64,112.4,24.5,-24.5,62.9*,0.4
COc1ccc(OCc2cccc(C(=O)O)c2)cc1,8.61*,.,.,.,83.1*,0.2
Cc1ccc(NC(=O)N/C=C/c2ccco2)c(C)c1,5.18*,100.8,-5.6,5.6,-0.3,1
O=C(N=Nc1c(O)[nH]c2ccccc12)c1cccs1,5.62*,140.7*,154.3*,-154.3,89.3*,0.1
O=S(=O)(/C(=C/c1ccc(C(F)(F)F)cc1)c1nc2ccccc2[nH]1)c1ccccc1,1.08,72.8,-59.9,59.9*,-9.9,1.1
CN(C)CCCNC(=O)c1cc(C(=O)c2ccc(F)cc2)c[nH]1,1.07,102.7,28.6,-28.6,-6.6,1.1
O=C(O)c1ccc(/C=N/N2CCN(Cc3ccccc3)CC2)cc1,1.18,99.7,-19.9,19.9,-6.3,1.1
O=C(O)c1ccc(COc2ccc(CO)cc2Cl)cc1,1.61,108.4,16.8,-16.8,19.6,0.8
O=C(NCCCN1CCOCC1)c1cc(-c2ccccc2)on1,5.51*,118.0,18.8,-18.8,-2.8,1
Nc1cccc(-c2nc3ccc(N)cc3s2)c1,2.64,123.8,-12.6,12.6,93.0*,0.1
COc1cc(NC(=O)c2cc3sccc3n2C)cc(OC)c1,2.55,132.5*,104.0,-104.0,20.1,0.8
SMILES,NF-kB expr up,STAT1 activator,APP 5'UTR act,APP 5UTR inh,FLuc inhib CS,FLuc act counter
CC(C)(C)NC(=O)CCN(/N=C/c1ccc([N+](=O)[O-])o1)C1=NS(=O)(=O)c2ccccc21,0.42,87.9,4.1,-4.1,-5.0,1.1
C/C(CCc1ccccc1)=N\NC(=O)C(=O)Nc1cccc(Cl)c1,1,95.4,-7.8,7.8,-1.9,1
CC(C)(C)Cc1nc(-c2ccccn2)no1,0.48,118.3,36.2,-36.2,4.7,1
COc1ccc(NC(=O)/C(C#N)=C\c2ccc(N3CCOCC3)o2)cc1,1.3,126.4,47.0,-47.0,83.8*,0.2
COc1ccc(OC)c(NC(=O)c2cc3ccccc3o2)c1,1.07,107.6,2.0,-2.0,3.8,1
c1ccc2c(c1)CC/C2=N/Nc1nc2ccccc2[nH]1,3.4*,137.4*,180.0*,-180.0,43.2,0.6
CC(C)(C)c1nnc(N/N=C/c2cc(Br)ccc2O)n(N)c1=O,0.57,114.6,-80.5,80.5*,-7.3,1.1
O=C(OCC(F)(F)F)c1cccc(COc2ccc3ccccc3c2)c1,8.14*,19.2,-44.0,44.0,3.1,1
C=CC(=O)NC(NC(=O)C=C)c1ccc(Br)cc1,3.33*,96.6,-0.6,0.6,-1.5,1
C/C(=N\NC(=O)C(N)=O)c1ccc(Br)cc1,1.36,94.4,3.9,-3.9,-0.9,1
Fc1ccccc1-c1ccc(/C=N/Nc2nc3ccccc3[nH]2)o1,2.93,108.2,74.0,-74.0,93.3*,0.1
Cc1cc(NCCCN2CCOCC2)n2ncc(-c3ccccc3)c2n1,4.42*,146.6*,155.5*,-155.5,15.2,0.8
O=C1CCCC/C1=C/Nc1ccc2c(c1)OCO2,2.22,140.7*,66.9,-66.9,29.3,0.7
CN(C)C=NC(=O)c1cc(C(=O)c2ccc(C(C)(C)C)cc2)c[nH]1,1.31,140.9*,171.1*,-171.1,21.3,0.8
COCCN(Cc1ccccc1)C(=S)Nc1ccc(Cl)cc1,1.64,89.2,-12.3,12.3,-6.9,1.1
Cc1ccc(Nc2nnc(C(C)(C)C)c(=O)n2N)cc1,1.03,91.0,11.6,-11.6,2.7,1
Cc1cc(C)c(NC(=O)C(C)c2cccc(C(=O)c3ccccc3)c2)c(C)c1 (stereo not given),0.97,101.0,-3.5,3.5,-1.7,1
COc1cccc(CSc2nc3ccccc3[nH]2)c1,4*,118.4,89.0,-89.0,66.7*,0.3
O=C(CCCC(=O)OCC(Cl)=C(Cl)Cl)Nc1ccc(F)cc1,1.06,88.9,4.8,-4.8,-1.5,1
COC(=O)N/N=C(\C)c1ccco1,0.92,106.5,0.4,-0.4,-0.7,1
C=CCNC(=O)c1c(Br)cnn1-c1ccc(C)cc1,2.95,147.4*,75.7,-75.7,19.7,0.8
O=C(Nc1ccc(Cl)cn1)Nc1ccccc1F,2.25,138.7*,16.8,-16.8,-4.7,1
CC1CCC/C(=C\Nc2ccc(O)cc2)C1=O (stereo not given),2.1,136.3*,-1.0,1.0,13.8,0.9
COc1ccccc1-n1cc([C@@H]2C[C@H]3CN(c4ccccc4)C(=O)[C@]34CCCN24)cn1,0.79,111.4,-94.8,94.8*,-3.1,1
COc1cccc(N2CC(O)=C(c3nc4ccccc4c(=O)[nH]3)C2=N)c1,1.31,101.9,-93.0,93.0*,-4.1,1
